Our source for the Activity and Ki values is ChEMBL document CHEMBL1137569, “Pharmacomodulations around the 4-oxo-1,4-dihydroquinoline-3-carboxamides, a class of potent CB2-selective cannabinoid receptor ligands: consequences in receptor affinity and functionality” (J Med Chem, 2007).

The Ki is a dissociation constant, usually derived from enzyme kinetics or from competition with a known ligand.

Each structure is given as a SMILES string.

The target of one test is T1, Cannabinoid receptor 2 (Homo sapiens, UniProt P34972). Briefly: Displacement of [3H]CP-55940 from human CB2 receptor expressed in CHO cells. In kind it is cell-based. On the set-up: concentration or dose not given beside the values. In a few lines: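 Competitive radioligand binding on membranes from CHO cells expressing hCB2, with [3H]-CP-55,940 as tracer. Compounds were first screened at 10 µM. Ki at CB2 was then determined for those displacing more than 60% of specific binding.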
T1 sequence (P34972 whole entry): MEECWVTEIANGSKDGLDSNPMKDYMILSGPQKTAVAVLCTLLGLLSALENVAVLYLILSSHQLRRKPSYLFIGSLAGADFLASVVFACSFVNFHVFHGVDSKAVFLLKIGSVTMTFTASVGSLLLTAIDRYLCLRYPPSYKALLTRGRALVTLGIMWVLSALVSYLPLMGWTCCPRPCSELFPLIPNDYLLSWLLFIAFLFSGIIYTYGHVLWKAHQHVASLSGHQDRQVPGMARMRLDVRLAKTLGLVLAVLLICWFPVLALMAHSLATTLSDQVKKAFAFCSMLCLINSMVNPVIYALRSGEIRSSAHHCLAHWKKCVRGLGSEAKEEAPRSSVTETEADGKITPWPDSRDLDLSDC
The compound `CCCCCn1cc(C(=O)c2ccc3ccccc3c2)c(=O)c2ccccc21` showed an Activity of 74.3%.

Compound `O=C(c1cn(CCN2CCOCC2)c2ccccc2c1=O)c1cccc2ccccc12` yielded an Activity of 46.1%.

As for `CCCCCn1c(C)c(C(=O)NC(C)c2ccc3ccccc3c2)c(=O)c2ccccc21` (single isomer, unassigned; (-)), the Activity stood at 62.6%.

With `CCCCCn1cc(CNCC2CCCc3ccccc32)c(=O)c2ccccc21` (racemic), the Activity is 63.9%.

Consider `CCCCCn1cc(C(=O)c2ccccc2)c(=O)c2ccccc21`, for which the Activity turned out to be 94.5%.

In turn, `CCCCn1cc(C(=O)c2ccc(OC)cc2)c(=O)c2ccccc21` gave an Activity of under 10%.

The compound `O=C(NCCc1ccccc1)c1cn(CCN2CCOCC2)c2ccccc2c1=O` gave an Activity of 46.7%.

`O=C(c1c[nH]c2ccccc2c1=O)c1cccc2ccccc12` yielded an Activity of 31%.

`CCCCCn1c(C)c(C(=O)NCCc2ccccc2)c(=O)c2ccccc21` displayed an Activity of 57.3%.

In turn, `CC12CC3CC(C)(C1)CC(NC(=O)c1cn(Cc4ccc(Cl)cc4)c4ccccc4c1=O)(C3)C2` registered an Activity of 48.1%.

Consider `O=C(c1cn(CCc2ccccc2)c2ccccc2c1=O)c1cccc2ccccc12`, for which the Activity came out at 56.8%.

In turn, `CCCCCn1cc(C(=O)c2ccc3cc(OC)ccc3c2)c(=O)c2ccccc21` showed an Activity of 44.1%.

For `CC12CC3CC(C)(C1)CC(NC(=O)c1cn(Cc4ccc(Br)cc4)c4ccccc4c1=O)(C3)C2`, the Activity worked out at 30.5%.

For `CCCCCn1cc(C(=O)c2ccc(OC)cc2)c(=O)c2ccccc21`, the Activity came to 46.9%.

`CCCCCn1cc(C(=O)NC2CCCc3ccccc32)c(=O)c2ccccc21` (single isomer, unassigned; (-)) [listing 1 of 2 here] registered an Activity of 90.9%.

Another test concerns the target T1, Cannabinoid receptor 2. Kind of test: Inhibition of human CB2 receptor expressed in CHO cells. It is filed as cell-based.
On to `CCCCCn1cc(C(=O)NC(C)C23CC4CC(CC(C4)C2)C3)c(=O)c2ccc(Cl)cc21` (single isomer, unassigned; (+)), for which affinity was put at a Ki of 265 nM.

In turn, `CCCCCn1cc(C(=O)c2ccc3ccccc3c2)c(=O)c2ccccc21` displayed a Ki of 1290 nM.

For the compound `CCCCCn1c(C)c(C(=O)NC(C)c2ccc3ccccc3c2)c(=O)c2ccccc21` (single isomer, unassigned; (-)), the Ki is over 2000 nM.

For `CCCCCn1cc(CNCC2CCCc3ccccc32)c(=O)c2ccccc21` (racemic), the Ki is over 4000 nM.

For `CCCCCn1cc(C(=O)NC2CCCc3ccccc32)c(=O)c2ccccc21` (single isomer, unassigned; (-)) [listing 2 of 2 here], the Ki was 1010 nM.

`CCCCCn1cc(C(=O)c2ccccc2)c(=O)c2ccccc21` yielded an inhibitory constant (Ki) of 446 nM.

On to `CCCCCn1cc(C(=O)NC(C)C23CC4CC(CC(C4)C2)C3)c(=O)c2cc(Cl)ccc21` (single isomer, unassigned; (+)), for which the Ki amounted to 144 nM.

`CCCCCn1cc(C(=O)NC(C)C23CC4CC(CC(C4)C2)C3)c(=O)c2cc(Cl)ccc21` (single isomer, unassigned; (-)) showed a Ki of 235 nM.

`CCCCCn1cc(C(=O)NC(C)C23CC4CC(CC(C4)C2)C3)c(=O)c2ccccc21` (racemic) registered an inhibition constant (Ki) of 28.5 nM.

As for `CCCCCn1cc(C(=O)NC2CCCc3ccccc32)c(=O)c2ccccc21` (single isomer, unassigned; (+)), the affinity corresponds to a Ki of 41.7 nM.

The compound `CCCCCn1cc(C(=O)NC(C)C23CC4CC(CC(C4)C2)C3)c(=O)c2ccc(Cl)cc21` (single isomer, unassigned; (-)) showed a Ki of 26.1 nM.

The compound `CCCCCn1cc(C(=O)NC(C)C23CC4CC(CC(C4)C2)C3)c(=O)c2ccccc21` (stereo in doubt; 24) had a Ki of 14 nM.

`CCCCCn1cc(C(=O)NC(C)C23CC4CC(CC(C4)C2)C3)c(=O)c2ccc(Cl)cc21` (racemic) displayed a Ki of 41.1 nM.

On to `CCCCCn1cc(C(=O)NC(C)C23CC4CC(CC(C4)C2)C3)c(=O)c2cc(Cl)ccc21` (racemic), for which the Ki is 222 nM.

Compound `CCCCCn1cc(C(=O)NC2CCCc3ccccc32)c(=O)c2cc(Cl)ccc21` (single isomer, unassigned; (+)) displayed a Ki of 121 nM.

In the case of `CCCCCn1cc(C(=O)NC2CCCc3ccccc32)c(=O)c2cc(Cl)ccc21` (racemic), the inhibitory constant (Ki) is 506 nM.

Compound `CCCCCn1cc(C(=O)NC(C)C23CC4CC(CC(C4)C2)C3)c(=O)c2ccccc21` (single isomer, unassigned; (+)) came in with a Ki of 202 nM.
